# Screens as filed in PubChem.
# Most compounds without a hit are left out; they make up all but 3.5% or so of the library.
# MrgX1 antagonist – blocks BAM8-22 activation of human MrgX1 receptor; MRGX1-HEK293 calcium flux, Fluo-4, BAM8-22 antagonism; stronger effect = lower value; B-score at 10 µM; AID 588676; 1.3% of 310,000 active;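 active = calcium-response B-score plate-corrected more than 3 library SD below zero, starting fluorescence within 5 deviations, no agonist response on first addition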;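 also: peak minus trough fluorescence over baseline after final BAM8-22 challenge near maximal dose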
# Target sequence (Q96LB2 whole entry, looked up): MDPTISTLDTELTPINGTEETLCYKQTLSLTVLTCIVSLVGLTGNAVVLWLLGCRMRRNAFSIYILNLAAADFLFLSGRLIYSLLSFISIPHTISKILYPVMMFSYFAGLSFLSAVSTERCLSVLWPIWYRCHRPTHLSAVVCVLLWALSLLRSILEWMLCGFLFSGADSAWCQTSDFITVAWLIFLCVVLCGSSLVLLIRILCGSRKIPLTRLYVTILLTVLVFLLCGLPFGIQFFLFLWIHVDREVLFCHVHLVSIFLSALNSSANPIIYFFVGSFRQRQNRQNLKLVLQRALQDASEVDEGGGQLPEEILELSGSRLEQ
# MrgX1 PAM – allosterically activates human MrgX1 receptor signaling | Q96LB2 | MrgX1-HEK293, Fluo-4 calcium flux, FDSS; stronger effect = higher value | B-score at 10 µM | 0.63% of 310,000 active | AID 588675;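 active = plate-corrected calcium response at least 3 library SD above typical, normal starting fluorescence, not activating the receptor alone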;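 also: compound read alongside a low EC10 to EC30 dose of BAM8-22 agonist; peak minus trough fluorescence over baseline measured at the second addition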
# RGS4 act – RGS4 potentiation or activation; HEK293 M3R/inducible RGS4, carbachol calcium flux Fluo4; stronger effect = lower value; B-score at 10 µM; 0.92% of 310,000 active;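 active = B-score of the integrated calcium signal more than 4 SD below the library mean, with starting fluorescence not abnormally high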;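 also: negative B-score means reduced calcium response which marks RGS4 activation or potentiation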
#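 Also added: carbachol at ECmax as muscarinic agonist stimulus; Assay system: HEK293 cells with stable M3R and inducible RGS4; Timing: overnight RGS4 induction, 30 min dye load 37 °C, 20 min compound RT; Measured by: Fluo4-AM (2 µM) calcium-flux fluorescence, kinetic read.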
# RGS4 inh – inhibitors of human RGS4. P49798. HEK293 M3R/RGS4 inducible, Fluo-4 calcium flux; stronger effect = higher value; triggered by carbachol at its EC20. B-score at 10 µM. 0.45% of 310,000 active. AID 463165;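 active = B-score, a plate-corrected calcium signal, over three deviations above library mean, with baseline fluorescence within five deviations of library mean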;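 also: RGS4 expression induced by doxycycline in cells with stable M3 receptor; B-score is computed from the integrated fluorescence ratio over baseline after carbachol; higher B-score means a larger calcium signal and so more RGS4 inhibition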
# Target sequence (P49798 whole entry, looked up): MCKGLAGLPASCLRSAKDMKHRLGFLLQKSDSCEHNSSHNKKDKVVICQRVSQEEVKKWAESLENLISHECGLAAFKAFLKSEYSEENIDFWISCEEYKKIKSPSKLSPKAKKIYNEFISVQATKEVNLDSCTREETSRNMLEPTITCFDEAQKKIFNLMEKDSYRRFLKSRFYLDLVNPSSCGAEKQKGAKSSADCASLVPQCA
# MrgX1 ag – human MrgX1 receptor agonism, primary screen; B-score at 10 µM; 0.44% of 310,000 active; AID 588627; MrgX1-HEK293 cells, Fluo-4 calcium fluorescence, agonist mode; stronger effect = higher value; Q96LB2;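 active = calcium response B-score plate-corrected fluorescence ratio at least 3 library SD, with starting fluorescence B-score inside 5 SD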
#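 Test system: Stable human MrgX1 HEK293 cell line | Schedule: Overnight plating before 1 h dye loading | Read-out basis: Baseline-normalised fluorescence change ratio, B-scored | Detection: Kinetic calcium dye fluorescence, Fluo-4 NW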
# RGS4 block valid – RGS4 inhibitor validation. HEK293 M3R/RGS4, carbachol calcium Fluo-4 fluorescence; carbachol added at its EC20; 0 = buffer wells, 100 = carbachol control. shares compounds with RGS4 inh. 65% of 1,700 active. calcium response, % at 10 µM;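 active = duplicate-averaged calcium response above the buffer-only control mean plus 5 SD of those controls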;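 also: integrated fluorescence ratio F max minus min over baseline F0; higher response in RGS4-induced cells means RGS4 inhibition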
# M3R Ca ctr – counter-screen for RGS4 inhibitors: effect in non-induced cells; 20% of 1,900 active; HEK293 M3R non-induced, carbachol calcium Fluo-4; submaximal (EC20) carbachol stimulus; buffer wells 0%, carbachol control wells 100%; activity (percent), % at 10 µM; shares compounds with RGS4 inh; call rule not given here;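 also: RGS4 induction absent so cells express M3R without RGS4; higher means more calcium signal and flags a non-specific hit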
# RGS4 inh ctr2 – second counter-screen for RGS4 inhibitors: non-induced cells without carbachol; shares compounds with RGS4 inh; calcium response (agonist-mode artifact), % at 10 µM; 22% of 1,900 active; HEK293 M3R/RGS4 non-induced, Fluo-4 calcium, no carbachol; normalised: buffer wells 0%, carbachol wells 100%;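 active = duplicate-averaged calcium rise in uninduced cells above buffer wells' mean plus 5 SD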
# Active calls of the source: *; i = inactive; / = no result given.
SMILES,MrgX1 antagonist,MrgX1 PAM,RGS4 act,RGS4 inh,MrgX1 ag,RGS4 block valid,M3R Ca ctr,RGS4 inh ctr2
Cc1[nH]c2c([N+](=O)[O-])cccc2c1C,i,i,i,i,i,/,/,/
O=C(CSc1nc2c(cnn2-c2ccc(F)cc2)c(=O)[nH]1)N1CCCc2ccccc21,i,i,i,i,i,i,i,i
NC1=NC2(CCC(c3ccccc3)CC2)n2c(nc3ccccc32)N1 (configuration not stated),i,i,i,5.2*,i,58%*,i,i
COc1ccc2c(Cl)c(C(=O)N/N=C/c3ccc4c(c3)OCO4)sc2c1,i,i,i,i,i,/,/,/
CCOc1ccc(NC(=O)Cc2ccc(NC3=NC4CS(=O)(=O)CC4S3)cc2)cc1 (configuration not stated),i,i,i,i,i,/,/,/
Cc1cc(NC(=O)CSc2nc3c(C)cccc3cc2C)no1,i,i,i,i,i,/,/,/
O=C(/C=C/c1ccccn1)c1ccc(Br)cc1O,i,i,/,/,i,/,/,/
CC(=O)N1CCN(C(=O)COc2ccc(Br)cc2)CC1,i,i,i,i,i,/,/,/
O=C1c2nccnc2C(=O)N1c1ccc(C(F)(F)F)cc1,i,i,i,i,i,/,/,/
O=C(O)c1ccc(/C=C2\COc3ccccc3C2=O)cc1,i,i,i,31*,i,45%*,i,i
Cc1cccc(NC(=O)c2cccnc2)c1,i,i,i,i,i,/,/,/
CC(=O)c1ccc(OC(=O)c2ccc(-n3nc(C)cc3C)cc2)cc1,i,i,i,i,i,/,/,/
CCC(=O)Nc1ccccc1C(=O)OCC(=O)c1ccccc1,i,i,i,i,i,/,/,/
COc1ccc(C2C(C#N)=C(N)Oc3cc(O)ccc32)cc1C (configuration not stated),i,i,i,i,i,/,31%*,21%*
CCOc1cc(/C=C2/NC(=O)N(CC(=O)Nc3cccc(C)c3)C2=O)ccc1O,i,i,i,i,i,/,/,/
CCOc1c(CNc2nnnn2C)cccc1OC,i,i,i,i,i,/,/,/
Cc1ccc(C2(c3ccc(C)cc3)CC2C(=O)NC(C)C)cc1 (configuration not stated),i,i,i,i,i,/,/,/
CC(C)NCC(O)c1cc(O)cc(O)c1 (configuration not stated),i,i,i,4.8*,i,22%*,52%*,i
COc1ccc2[nH]c(C(=O)N3CCC(CO)(Cc4cccc(C(F)(F)F)c4)CC3)c(C)c2c1,i,i,i,i,i,/,/,/
Cc1nn(CCO)c2ncc(C(=O)c3cc(F)ccc3O)cc12,i,i,i,i,i,/,/,/
O=C1NC(c2ccc(-c3ccccc3[N+](=O)[O-])o2)C(C(=O)c2ccccc2)C(O)(C(F)(F)F)N1 (configuration not stated),i,i,i,i,i,i,i,i
COc1cc2c(cc1NC(=O)CSc1ccc(C)cc1)oc1ccccc12,i,i,i,i,i,/,/,/
COCc1nnc(NC(=O)CCc2ccc(OC)cc2)s1,i,i,i,5*,i,30%*,i,i
COCCCNC(=O)Cc1c(C)c2c(cc(C)c3c(C(C)(C)C)coc32)oc1=O,i,i,i,i,i,/,/,/
COc1ccccc1CC(=O)N(Cc1ccccc1)c1ccc(C)cc1,i,i,i,i,i,/,/,/
SMILES,MrgX1 antagonist,MrgX1 PAM,RGS4 act,RGS4 inh,MrgX1 ag,RGS4 block valid,M3R Ca ctr,RGS4 inh ctr2
Cc1ccc(C2C(C#N)=C(N)Oc3cc(C)oc(=O)c32)o1 (configuration not stated),i,i,i,7.3*,i,22%*,i,i
O=C(/C=C/c1cccc([N+](=O)[O-])c1)n1cnc2ccccc21,/,/,i,7.9*,/,19%*,i,i
O=C(CCN1CCOCC1)c1ccc(Br)cc1,i,i,i,8.4*,i,29%*,i,16%*
Cc1ccc2nc(/C(C#N)=C/c3ccccc3C(=O)O)[nH]c2c1,i,i,i,i,i,/,/,/
Cc1onc(-c2ccccc2Cl)c1C(=O)N(C)CC(=O)Nc1ccc(F)c(F)c1F,i,i,i,i,i,/,/,/
COc1cccc(CNC(=O)CCC2CCCN(C(=O)c3ccc(C)nc3)C2)c1 (configuration not stated),i,i,i,i,i,/,/,/
Cc1cc(C)c(S(=O)(=O)c2ccc(Cl)cc2C)c(Cl)n1,i,i,i,i,i,/,/,/
O=C(CCN1C(=O)c2ccccc2S1(=O)=O)Nc1ccc(F)c(F)c1F,i,i,i,i,i,/,/,/
